D1 allo mod = D1 CRE-luciferase signal change, two-sided – cell-based, HEK293 D1, dopamine EC30, D1 allosteric modulator project, primary screen. AID 641, 2007. 58,000 tested, 5.9% active. B-score at 10 µM. D(1A) dopamine receptor (Homo sapiens), P21728. dopamine EC30 potentiation; actives deviate in either direction;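 active = luminescence count or its row- and column-corrected plate score outside the 99.7% band of the plate's sample wells, on either side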
M1 ag = M1 muscarinic receptor agonists, primary screen, CHO-M1 cells, Fluo-4 calcium, agonist mode | AID 626, 2007 | B-score at 10 µM | Fluo-4 calcium fluorescence; hits give high values | 64,000 tested, 3% active | Muscarinic acetylcholine receptor M1;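 active = fluorescence rise, raw or as B-score row- and column-corrected plate score, outside the 99.7% band of its plate's samples, either direction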
S1P1 ag pot = S1P1 agonists and agonism potentiators, primary screen, cell-based, primary and confirmation screens, CRE-bla reporter. S1P1 CRE-bla cells, forskolin, beta-lactamase FRET, potentiator mode; S1P1 agonist co-added at EC20, 2 nM; 100% = saturating reference agonist, 0% = basal. activation, % at 9.5 µM. 56,000 tested, 0.57% active. AID 449, 2006;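 active = activation above a cutoff set at the mean activation of all tested compounds plus 3 SD, cut at about 54% in these data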;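 also: forskolin at 4 µM as EC80 and the EC20 agonist is SEW2871; 100% = SEW2871 at its EC100 plus forskolin at EC80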
S1P3 agonist = human S1P3 receptor agonists, primary screen, cell-based, primary and confirmation, NFAT-BLA reporter; Sphingosine 1-phosphate receptor 3 (Homo sapiens), Q99500; S1P3 NFAT-BLA reporter cells, agonism, FRET ratio; relative to 1 µM S1P, basal subtracted; activation, % at 4.5 µM; 60,000 tested, 0.1% active; AID 373, 2006;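 active = activation above the screen-wide mean plus 3 SD, cut at about 4.5% in these data, passing the limit was not always enough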
Target sequence (Q99500 whole entry, looked up): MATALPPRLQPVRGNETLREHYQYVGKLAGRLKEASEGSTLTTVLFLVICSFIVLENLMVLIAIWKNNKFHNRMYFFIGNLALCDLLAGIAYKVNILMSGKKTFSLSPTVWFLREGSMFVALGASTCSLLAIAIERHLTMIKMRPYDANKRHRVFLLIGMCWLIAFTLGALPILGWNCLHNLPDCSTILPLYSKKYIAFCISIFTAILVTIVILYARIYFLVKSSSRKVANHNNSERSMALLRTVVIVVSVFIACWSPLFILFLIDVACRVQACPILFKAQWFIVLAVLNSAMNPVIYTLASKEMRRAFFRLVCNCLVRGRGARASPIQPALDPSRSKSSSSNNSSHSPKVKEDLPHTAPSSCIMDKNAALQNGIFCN
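Measure – % activation relative to 1 µM S1P (100%), per plate · System – stable CHO line with human S1P3, Gα16, NFAT-BLA reporter · Timing – cells plated overnight, compound 4 h 37 °C, substrate 2 h RT · Technique – fluorescent BLA substrate, ex 405 nm, em 460/535 nm ratio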
M1 antag = antagonists of rat M1 muscarinic receptor. AID 628, 2007. Muscarinic acetylcholine receptor M1 (Rattus norvegicus), P08482. CHO-M1 cells, Fluo-4 calcium, ACh EC80 antagonist mode; hits give low values. 64,000 tested, 3.4% active. B-score at 10 µM;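 active = calcium fluorescence response, raw or row-and-column corrected B-score, differing from the plate sample mean either way at a set confidence level, mostly lower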
D1 PAM confirm = D1 receptor positive allosteric modulators, retest, confirmation, cell-based, HEK293 D1, CRE-luciferase, duplicate. shares compounds with D1 allo mod. dopamine EC30 potentiation; hits give high values. luminescence at 10 µM. 2,200 tested, 88% active;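 active = luminescence in either of two replicates above the same-plate mean plus 3 SD of the low-dose dopamine control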
D1 no dopamine = D1 receptor agonism without dopamine, confirmation, mechanism study for D1 allosteric modulator project, cell-based, HEK293 D1, CRE-luciferase, secondary assay 1; 1,900 tested, 0.8% active; luminescence at 10 µM; shares compounds with D1 allo mod; AID 646, 2007; luminescence, no dopamine; hits give high values; in the data active = luminescence above about 3900
Isoprot counter = isoproterenol response counter-screen activity for D1 modulators; AID 647; luminescence at 10 µM; HEK293 D1 CRE-luciferase, isoproterenol EC30 counter-screen; hits give high values; shares compounds with D1 allo mod; 2,200 tested, 63% active;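 active = luminescence in either replicate above plate mean of wells with a partly effective reference agonist dose plus 3 SD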;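 also: isoproterenol raises cAMP through native beta-adrenoceptor Gs so signal bypasses D1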
* = called active by the depositor. Rows were chosen to be rich in hits. Some 11% of all compounds tested hit in one or more screens of this group.

Results for COc1cc2c(cc1OC)C(C(=O)Nc1ccc3c(c1)OCCO3)C1c3ccccc3CCN1C2=O (centres undefined) ?
D1 allo mod: 4.07*; M1 ag: 0.0261; S1P1 ag pot: -27.3; S1P3 agonist: -0.1; M1 antag: 0.185; D1 PAM confirm: 6868*; D1 no dopamine: 1804; Isoprot counter: 2996

Results for CC1CN(C2CCN(C(=O)c3ccccc3Cl)CC2)CC(C)O1 (centres undefined) ?
M1 ag: -0.513; S1P1 ag pot: 4.9; S1P3 agonist: -1.8; M1 antag: 0.902

How did NC(=O)CSc1nnc(COc2ccccc2)n1C1CCCCC1 do in these assays?
D1 allo mod: -0.0279; M1 ag: -0.123; S1P1 ag pot: 2.0; S1P3 agonist: -0.9; M1 antag: 0.533

Results for Cc1cc2nc(-c3ccco3)cc(C(F)(F)F)n2n1 ?
D1 allo mod: 31.8*; M1 ag: 0.134; S1P1 ag pot: -17.0; S1P3 agonist: 0.2; M1 antag: -0.284; D1 PAM confirm: 22332*; Isoprot counter: 3868*

What do the screens show for `CCc1sc(C(=O)NC2CCN(C)CC2)cc1Br`?
D1 allo mod: -3.67; M1 ag: 0.103; S1P1 ag pot: -2.7; S1P3 agonist: -1.6; M1 antag: -0.572

What do the screens show for `COCCSc1nc2c(c(=O)[nH]c(=O)n2C)n1CCC(C)C`?
D1 allo mod: 11*; M1 ag: -0.495; S1P1 ag pot: -1.0; S1P3 agonist: -0.1; M1 antag: 0.299; D1 PAM confirm: 21024*; D1 no dopamine: 1464; Isoprot counter: 5440*

Results for CCn1cc(C2=NOC(C(=O)Nc3ccc4c(c3)OCO4)C2)c(C)n1 (centres undefined) ?
D1 allo mod: 6.61*; M1 ag: -1.69; S1P1 ag pot: 4.9; S1P3 agonist: -1.0; M1 antag: 1.21; D1 PAM confirm: 8608*; D1 no dopamine: 1720; Isoprot counter: 3452*

What do the screens show for `CCN(CC)S(=O)(=O)c1cc(C(=O)NC2CCCCC2)ccc1C`?
D1 allo mod: -1.38; M1 ag: 0.079; S1P1 ag pot: -7.7; S1P3 agonist: -1.1; M1 antag: 0.419

Results for Cc1ccc(S(=O)(=O)N2CCN(C(=O)COC(=O)c3cc(C)oc3C)CC2)cc1 ?
D1 allo mod: 4.32*; M1 ag: -0.142; S1P1 ag pot: 10.9; S1P3 agonist: -0.2; M1 antag: 0.378; D1 PAM confirm: 6052*; D1 no dopamine: 1764; Isoprot counter: 2676

What do the screens show for `Cc1onc(-c2ccccc2)c1C(=O)Nc1ccc2c(c1)OCCO2`?
D1 allo mod: -1.51; M1 ag: -0.0679; S1P1 ag pot: -18.7; S1P3 agonist: 0.6; M1 antag: 0.0171

What do the screens show for `C=CCN(c1ccccc1)S(=O)(=O)c1ccc2c(c1)oc(=O)n2C`?
D1 allo mod: -0.299; M1 ag: -1.98; S1P1 ag pot: 8.3; S1P3 agonist: 1.4; M1 antag: -1.87

How did CCOc1ccc(Br)cc1-c1noc(-c2cccs2)n1 do in these assays?
D1 allo mod: 6.66*; M1 ag: -1.28; S1P3 agonist: -0.5; M1 antag: 0.0953; D1 PAM confirm: 22604*; D1 no dopamine: 1692; Isoprot counter: 4336*

Screens: PubChem, several laboratories
